A selection: hits, their analogues and other compounds. The true share with any hit is near 1.8%.
EBI2 antag = blocks human EBI2 receptor beta-arrestin signaling; 0.81% of 360,000 active; inhibition, % at 5 µM; AID 651636; EBI2 beta-arrestin recruitment, luminescence, 7a,25-OHC stimulated; P32249; in the data active = inhibition above about 38%;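 note: enzyme fragment complementation signal reports receptor beta-arrestin coupling in cells; 0% = agonist plus DMSO wells and 100% = wells without agonist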
APJ antagonist = blocks the human apelin receptor APJ. inhibition, % at 20 µM. CHO-K1 APJ beta-arrestin complementation, luminescence. AID 2521. P35414. 0.32% of 330,000 active;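 active = inhibition above about 40% at 20 µM, limit read from the data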;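 note: cells challenged with 10 nM apelin-13 agonist together with compound; plate controls were apelin-13 plus DMSO wells for no effect and DMSO wells lacking apelin-13 for full effect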
CXCR6 block = inhibitors of human CXCR6 receptor | O00574 | CHO-K1 PathHunter CXCR6 beta-arrestin, luminescence | inhibition, % at 20 µM | 0.36% of 360,000 active; in the data active = inhibition above about 34%, passing the limit was not always enough;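 note: antagonist mode with CXCL16 agonist at 10 nM final; 0% = 10 nM CXCL16 with DMSO and 100% = unstimulated wells without agonist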
APJ ag = activates the human apelin receptor APJ; P35414; CHO-K1 APJ PathHunter beta-arrestin, luminescence; 0% DMSO wells, 100% apelin; activation, % at 20 µM; 0.11% of 330,000 active;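 active = activation more than six SD over the plate average, tested at 20 µM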;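 note: 0% = DMSO alone and 100% = apelin-13 at 10 nM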
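Assay system: engineered CHO-K1 APJ arrestin reporter cells; Amount: 1000 CHO-K1 reporter cells seeded per well; Dosing: one dose, 20 µM compound, 1% DMSO; Times: compound stimulation 90 min at 25 °C, detection 60 min; Measured by: luminescent beta-gal fragment complementation, chemiluminescent substrate; Read-out: APJ–arrestin association signal; Controls: DMSO vs Apelin-13 10 nM.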
B2AR ag = activates human beta-2 adrenergic receptor causing internalization. Am2.2-beta2AR cells, FAP receptor internalization, flow cytometry. 0.43% of 340,000 active. P07550. AID 504454. response, % (no concentration beside the values);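 active = response above a set limit, near 3 SD of response in nonfluorescent compounds, cut at about 42% in these data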
CCR6 antagonist = blocks CCL20-driven beta-arrestin recruitment at human CCR6; P51684; 0.49% of 340,000 active; CHO-K1 CCR6 PathHunter beta-arrestin, luminescence, CCL20-stimulated; inhibition, % at 20 µM;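 active = compounds whose inhibition of the agonist-driven luminescence signal at 20 µM reaches about 50%, limit read from the data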;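 note: cells stimulated with CCL20 at 14 nM final; plate controls were DMSO with CCL20 for no effect and DMSO without agonist for full effect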
Target sequence (P51684 whole entry, looked up): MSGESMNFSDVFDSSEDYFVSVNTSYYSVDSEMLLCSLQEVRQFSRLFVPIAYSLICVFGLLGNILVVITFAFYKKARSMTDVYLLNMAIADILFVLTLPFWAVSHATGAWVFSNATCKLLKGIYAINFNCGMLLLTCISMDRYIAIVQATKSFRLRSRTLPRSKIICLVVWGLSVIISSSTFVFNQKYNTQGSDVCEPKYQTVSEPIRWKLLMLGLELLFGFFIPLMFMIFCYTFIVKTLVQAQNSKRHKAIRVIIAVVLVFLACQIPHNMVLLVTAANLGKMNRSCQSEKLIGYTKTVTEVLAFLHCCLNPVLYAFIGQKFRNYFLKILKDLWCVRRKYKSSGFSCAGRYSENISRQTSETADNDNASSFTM
Beta2AR ag CP1 = human beta-2 adrenergic receptor agonism, cherry pick; percent response (surface receptor), % at 10 µM; 25% of 1,100 active; AID 540358; shares compounds with B2AR ag; Am2.2-beta2AR cells, FAP surface receptor, flow cytometry; stronger effect = lower value;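 active = surface receptor percent response at or below 58%, roughly 3 SD from nonfluorescent compounds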
FAP fluor counter = flagged in Am2.2 fluorescence counterscreen for beta-2AR agonists; shares compounds with B2AR ag; Am2.2 cells, FAP fluorogen flow cytometry; stronger effect = lower value; calls only at 10 µM; 1,100 tested, under 10 active;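 active = percent response below a set limit in fluorescence channel 1 and below 50% in channel 8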
Starred values were filed as active, the others as inactive; i = inactive; x = not tested or not shown; ! = not active in a repeat.

SMILES	EBI2 antag	APJ antagonist	CXCR6 block	APJ ag	B2AR ag	CCR6 antagonist	Beta2AR ag CP1	FAP fluor counter
COc1ccc(C(CCNC(C)c2ccccc2)c2ccc(F)cc2)cc1 (configuration not stated)	12	-28	-17	-4	42*	31	99	i
O=C(c1ccc(OC2CCN(Cc3ccc(C(F)(F)F)cc3)CC2)cc1)N1CCCCC1	7	10	12	-2	62*	9	8.5*	i
Nc1nonc1C(=O)NCCNS(=O)(=O)c1ccc(F)cc1	-14	-1	0	-4	65*	-3	69	i
COc1ccc(CCN2CC(C(=O)OCC(=O)NC(C)c3cccc(Cl)c3)CC2=O)cc1OC (configuration not stated)	2	18	0	-4	7	7	x	x
Cc1ccc(NC(=O)c2cc(N3C(=O)C=CC3=O)ccc2Cl)cc1C	10	-9	21	-1	79*	x	101	i
O=C(COC(=O)/C=C/c1ccc(OC(F)F)cc1)Nc1ccc(N2CCOCC2)cc1	8	-44	2	-2	-10	0	x	x
c1ccc(CSc2nnnn2-c2cccc3ccccc23)nc1	-3	13	1	-1	43*	-3	39*	i
O=c1cc2oc3cc(O)c(O)cc3c(-c3ccccc3O)c-2cc1O	1	x	28	x	-29	30	x	x
COc1cc2c(cc1Cl)C(=O)C(F)(c1ccccc1)C(=O)N2 (configuration not stated)	2	-8	-3	0	81*	1	13*	i
Cn1c2ccc(F)cc2c2nnc(SCCN3CCCCC3)nc21	2	-3	15	-3	-8	19	x	x
Cc1cc(C(=O)CSc2nnnn2-c2ccc(O)cc2)c(C)n1Cc1ccc2c(c1)OCO2	5	-7	-2	-4	7	0	x	x
CCCNC(=O)c1cc2c(c(-c3cccc(-c4ccccc4F)c3)n1)[C@@H](CCO)N(C(=O)CC1CC1)C2	19	x	6	x	x	x	x	x
c1ccc(OCc2nnnn2-c2ccccc2)cc1	9	-4	1	2	-3	-5	x	x
COC12CC(=O)C(C(C)=O)=C(O)C1(C)c1c(O)c(C)c(O)c(C(C)=O)c1O2 (configuration not stated)	1	x	2	x	x	x	x	x
COc1cccc(NC(=O)CN(C)C(C)C(=O)NC(C)c2ccc(Cl)cc2Cl)c1 (configuration not stated)	2	20	1	2	-1	10	x	x
CC(C)N(Cc1ccccc1)C(=O)COC(=O)c1ccc(O)cc1	6	5	4	-6	6	3	x	x
Cc1ccc(CNC(=O)CCCc2c[nH]c3ccccc23)cc1	17	-3	5	-2	52*	14	104	i
COc1cc2c(cc1OC)C(=O)CCC2	2	x	0	x	-6	4	x	x
C[C@]12CC[C@@H]3c4ccc(O)cc4CC[C@H]3[C@@H]1CC[C@@H]2OC(=O)CCC1CCCC1	5	-15	-6	4	4	-4	x	x
Cc1ccc(-n2nnc3c(SCC(=O)NCC4CCCO4)ncnc32)cc1 (configuration not stated)	4	12	6	-1	51*	12	92	i
CCOC(=O)CN1C(=O)S/C(=C/c2ccc(OC)c([N+](=O)[O-])c2)C1=O	2	10	9	1	-7	15	x	x
CN1c2ccccc2C2(C)CCCC3=Cc4cc([N+](=O)[O-])cc([N+](=O)[O-])c4OC312 (configuration not stated)	22	-5	7	-1	-2	20	x	x
N#Cc1ccc(-c2cccnc2)nc1SCc1ccc(Cl)cc1Cl	19	1	-1	0	52*	22	71	i
O=C(Nc1ccc2oc(-c3ccccc3F)nc2c1)c1ccccc1F	-2	17	-13	1	14	5	110	i
CC(=O)NCCCNC(=S)NCCCN(Cc1ccc(Cl)cc1)c1ccc(Br)cn1	10	x	11	x	x	x	x	x
SMILES	EBI2 antag	APJ antagonist	CXCR6 block	APJ ag	B2AR ag	CCR6 antagonist	Beta2AR ag CP1	FAP fluor counter
COc1ccc(-c2nc3c4ccccc4ccn3c2CN2CCOCC2)cc1OC	10	-1	-8	1	53*	13	41*	i
COc1ccc(Nc2cc(C(=O)NCCCN3CCN(C)CC3)c3ccccc3n2)cc1	-7	4	-9	-5	47*	13	86	i
O=C(COc1ccc(S(=O)(=O)N2CCCC2)cc1Cl)Nc1ccc2c(c1)OCO2	-5	7	-3	3	-2	19	118	i
COc1ccc(C(=O)Nc2ccc(Cl)cc2F)cc1S(=O)(=O)N1CCCC1	-5	1	0	-3	0	9	x	x
CSc1c(SCc2ccccc2)cnn(-c2ccccc2)c1=O	-1	-8	7	0	2	20	x	x
CC(C)(C)NC(=O)C(c1ccc(O)cc1)N(Cc1ccc2c(c1)OCO2)C(=O)CCl (configuration not stated)	-2	x	-4	x	x	x	x	x
N#C/C(=C\c1c(Cl)cccc1Cl)c1nc2ccccc2o1	10	-64	-4	2	-3	-2	142	i
O=C(COC(=O)Cn1cnc2ccccc21)Nc1ccc(OC(F)F)cc1	-6	3	-1	-2	10	6	x	x
Cc1ccc(-c2nnc(SCc3nc4ccccc4[nH]3)n2Cc2ccco2)cc1	18	10	-6	-3	-32	5	106	i
O=S1(=O)CC(N2CCN(c3ccccn3)CC2)CN1C1CCCCC1 (configuration not stated)	-10	x	3	x	x	x	x	x
CC(=O)Oc1ccc2c(c1)Oc1cc(OC(C)=O)ccc1C21OC(=O)c2ccccc21	-17	-70	-68	9	-30	-68	x	x
CC1(C)Cc2c(c(-c3ccco3)nc3sc4c(NCCCO)ncnc4c23)CO1	-3	10	8	-2	111*	7	26*	i
O=C(c1cccc(C(=O)N2CCN(Cc3ccccc3)CC2)c1)N1CCN(Cc2ccccc2)CC1	5	-5	-4	-1	-6	7	x	x
COc1ccc(NC(=O)C2(C)CCN2Cc2ccccc2Cl)cc1OC (configuration not stated)	2	x	-1	x	x	x	x	x
COC(=O)[C@@]12C[C@@H](CC(=O)N3CCOCC3)C(=O)N(Cc3ccccc3)C1=CCC(C)(C)C2	-6	x	x	x	x	x	x	x
Cc1cc(S(=O)(=O)N2CCCCC2)ccc1OCC(=O)Nc1ccccc1	7	6	2	-6	10	-3	102	i
COc1cc(/C=N/NC(=O)c2cccc([N+](=O)[O-])c2)ccc1OCc1ccccc1	30	-24	1	2	-2	17	x	x
